Reference: PMC6220361 (Molecular Pharmaceutics, 2018)
Read-outs that look alike come from different tables or passages of the source. One block for each compound: values may come before it.

Key:
[1] = system: SP1–7 binding site; assay: Dynamic PET imaging, blocking experiments; format: in vivo, Wistar rats
In short: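 Healthy male Wistar rats (200–320 g) under isoflurane (3% induction, 1–2.5% maintenance, in oxygen). A 5 min CT or 15 min MRI preceded the i.v. tail-vein tracer bolus and a 60 min dynamic PET scan. Blockers were SP1–7 (5% DMSO in saline), 185 nmol·kg–1 i.p. 15 min before, or the unlabeled tracer analogue (20% EtOH in saline), 3 μmol·kg–1 slow i.v. 3 or 20 min before. Read-out was manual brain/spinal cord ROI SUV ± SD.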

[2] = target: SP1–7 binding site; details: rat spinal cord membranes preparation; cited from earlier work
[3] = target: SP1–7 binding site; details: read-out: binding; rat ventral tegmental area; cited from earlier work
[4] = mouse plasma; cited from earlier work
[5] = system: Caco-2 cell monolayer; details: cited from earlier work
[6] = self-blocking, i.v. 3 μmol·kg^–1, 3 min prior to tracer
[7] = blocker i.p. 185 nmol·kg^–1, 15 min prior to tracer

blocking of [^11C]1 brain uptake ([1]; blocker i.v. 3 μmol·kg^–1, 20 min prior to tracer): did not block brain uptake
blocking of [^11C]1 spinal cord uptake ([1]; self-blocking, 3 or 20 min prior to tracer injection): did not show any blocking
Compound: NC(=O)[C@H](Cc1ccccc1)NC(=O)OCc1ccccc1 [compound 1, (S)-Benzyl (1-Amino-1-oxo-3-phenylpropan-2-yl)carbamate]
Ki [2]: 5.2 nM

blocking of [^11C]2 brain uptake [1, 6]: did not show any blocking effect
blocking of [^11C]2 spinal cord uptake [1, 6]: did not show any blocking effect
Compound: NC(=O)[C@@H](Cc1ccccc1)NC(=O)OCc1ccccc1 [compound 2, (R)-Benzyl (1-Amino-1-oxo-3-phenylpropan-2-yl)carbamate]

blocking of [^11C]1 brain uptake [1, 7]: did not block brain uptake
blocking of [^11C]1 spinal cord uptake [1, 7]: moderate blocking
Compound: H-Arg-Pro-Lys-Pro-Gln-Gln-Phe-OH (H-RPKPQQF-OH) [SP1–7]
Ki [3]: 3.9 nM
in vitro half-life [4]: 4.4 min
permeability [5]: failed to display any measurable permeability
